Sampled rows, rich in hits. Any-hit rate of the full collection: about 3.5%.
PglD DTNB: C. jejuni PglD acetyltransferase inhibitors, primary screen, biochemical, DTNB colorimetric, single point; purified PglD enzyme, DTNB colorimetric CoA detection; inhibition, % at 12.5 µM; 0.098% of 360,000 active; UDP-N-acetylbacillosamine N-acetyltransferase PglD (Campylobacter jejuni); in the data active = inhibition above about 16%, passing the limit was not always enough
rRNA inh HTS: reduced GFP signal of wild-type E. coli, primary screen, bacterial rRNA inhibitor project, GFP/RFP fluorescence, OD600, single point; E. coli WT GFP vs humanized-ribosome RFP mutants, 24 h; stronger effect = lower value; DMSO median 0, no signal -100; GFP signal change (wild-type ribosome), % (no concentration beside the values); 1.6% of 350,000 active; AID 720706, 2013;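 active = significant combined selectivity score with lowered wild-type GFP, culture density cut under 30%, mutant RFP and density less affected; inactive = any of these conditions unmet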
PGC1a acetyl inh: inhibitors of PGC1a acetylation signal, primary screen, cell-based, U2OS, AlphaScreen, inhibitor mode | inhibition, % at 15.6 µM | AlphaScreen anti-acetyl-lysine; with virally co-expressed GCN5 acetyltransferase | 0.17% of 350,000 active | AID 651687, 2012;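 active = every replicate shows inhibition of at least 40%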
DENV2 CPE: inhibitors of DENV2 cytopathic effect, primary screen, cell-based, plate reader, single concentration. DENV2-infected cells, cytopathic effect rescue. CPE inhibition, % at 9.99 µM. 1.7% of 350,000 active. AID 651640, 2012; in the data active = CPE inhibition above about 20%, passing the limit was not always enough; tested in BHK-21 cells
Env fusion inh: inhibitors of HIV-1 Env-driven cell-cell fusion, primary screen, HeLa-JRFL effector, CEM21 target cells, luciferase | inhibition, % at 12.3 µM | 1.1% of 360,000 active;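 active = mean replicate inhibition score of at least 50 and every replicate individually at or above 50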
FN deposition inh: inhibitors of fibronectin matrix deposition, primary screen, AH1F cells, Alexa488-fibronectin fluorescence, plate reader; AH1F fibroblasts, overnight; inhibition, % at 12.6 µM; 0.086% of 350,000 active;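 active = mean inhibition across replicates of 30% or more, regardless of how many single replicates reach that level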
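Schedule: 1 h cell adhesion before compound, then overnight fibronectin incubation; test system: AH1F fibroblast monolayer depositing Alexa488-labelled fibronectin into matrix; quantity: 10000 AH1F cells per well; probe or stimulus: fluorescent fibronectin at 24 nM final; signal: fluorescence, ex 485 nm, em 525 nm; evaluation: percent inhibition as loss of matrix-bound fibronectin fluorescence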
Of the large screens only hits and unclear results are named; the others gave an inactive call.

Cc1nc(C)c(-c2ccn(S(=O)(=O)c3ccc(Cl)cc3)n2)o1	rRNA inh HTS -19 (no result: PglD DTNB)
O=C(CN1CCOCC1)NCC[C@@H]1CC[C@@H](NC(=O)Nc2ccc(C(F)(F)F)cc2)[C@H](CO)O1	none (no result: DENV2 CPE)
COc1ccc(NC(=O)Nc2ccc3c(c2)C(=O)N([C@@H](C)CO)C[C@H](C)[C@@H](CN(C)S(=O)(=O)c2ccc(OC)cc2)O3)cc1	none
O=C(NC[C@@H]1[C@@H](c2ccccc2)[C@@H](CO)N1CC1CCCC1)c1cccnc1	DENV2 CPE 39 (no result: Env fusion inh, FN deposition inh)
COc1ccc(CSc2nncn2C)cc1F	Env fusion inh 60 (no result: PglD DTNB, DENV2 CPE)
NC(=O)C1CCN(C(=O)c2ccc(Cl)c(S(=O)(=O)N3CCc4ccccc43)c2)CC1	none (no result: FN deposition inh)
O=C(NCc1ccc2c(c1)OCO2)c1nc(S(=O)(=O)Cc2ccccc2F)ncc1Cl	FN deposition inh 33 (no result: PGC1a acetyl inh)
O=S(=O)(c1ccccc1)N1CCCCN2[C@@H](CO)[C@H](c3ccc(-c4cncnc4)cc3)[C@@H]2C1	none (no result: Env fusion inh, FN deposition inh)
C=CCn1c(SCc2c(C)noc2C)nc2sc(C)c(C)c2c1=O	Env fusion inh 68 (no result: rRNA inh HTS, DENV2 CPE)
O=C(ON=C1CCN(S(=O)(=O)c2ccccc2)CC1)c1ccc(F)cc1	none (no result: rRNA inh HTS, DENV2 CPE)
COc1cccc(CNC(=O)C[C@@H]2C=C[C@@H](NC(=O)C3CCOCC3)[C@@H](CO)O2)c1	none
O=c1c2ccccc2sn1-c1ccc(S(=O)(=O)N2CCCCC2)cc1	none (no result: rRNA inh HTS, DENV2 CPE, Env fusion inh, FN deposition inh)
CC(=O)Nc1ccc(S(=O)(=O)NCc2cccnc2)cc1	none (no result: PglD DTNB, rRNA inh HTS, PGC1a acetyl inh, DENV2 CPE)
CNS(=O)(=O)c1cccc(C(=O)NCC(c2cccs2)N(C)C)c1 (centres undefined)	none (no result: rRNA inh HTS, DENV2 CPE)
CN(C)C(=O)[C@H]1[C@H](CO)[C@H]2Cn3c(ccc(-c4ccccc4)c3=O)[C@H]2N1Cc1ccccc1F	none (no result: PGC1a acetyl inh, Env fusion inh, FN deposition inh)
CCOC(=O)/C(=N\Nc1ccc(C(C)=O)cc1)c1csc(Nc2ccccc2)n1	none (no result: PglD DTNB, rRNA inh HTS, PGC1a acetyl inh, DENV2 CPE)
COc1ccc(C2c3ccc4ccccc4c3Oc3ncn(CCN4CCOCC4)c(=N)c32)cc1OC (centres undefined)	FN deposition inh 30.2 (no result: PglD DTNB, rRNA inh HTS, PGC1a acetyl inh)
COc1ccc(/C=N/OCC(=O)NC(c2ccccc2)c2ccccc2)cc1OC	Env fusion inh 62 (no result: PglD DTNB, PGC1a acetyl inh)
C[C@@H]1CN([C@@H](C)CO)C(=O)c2cc(NC(=O)NC3CCCCC3)ccc2O[C@H]1CN(C)C(=O)Nc1ccc(F)cc1	none
CSc1nnc(NC(=O)c2nc(S(=O)(=O)Cc3cccc(C)c3)ncc2Cl)s1	Env fusion inh 89 (no result: PGC1a acetyl inh)
CC(=NN1CC(=O)NC1=O)c1ccc([N+](=O)[O-])o1	rRNA inh HTS -38
CC(Nc1nc(-c2ccc(F)cc2)cs1)c1nc2cc(Cl)c(N3CCCCC3)cc2n1CCOCCO (centres undefined)	none (no result: DENV2 CPE)
CCN1C[C@@H]2[C@@H]3C(=O)N(Cc4ccccc4)C(=O)[C@@H]3[C@](CC)(C1=O)N2C(=O)c1ccc(C(C)(C)C)cc1	Env fusion inh 68 (no result: rRNA inh HTS, DENV2 CPE)
COc1cc2ccccc2cc1C(=O)NC1CCC(C)CC1 (centres undefined)	none (no result: PGC1a acetyl inh, Env fusion inh)
Cc1ccc(C(=O)CNc2ccc(Cl)cc2)cc1	none (no result: PGC1a acetyl inh)
C[C@@H]1CN([C@@H](C)CO)C(=O)c2cccc(NS(=O)(=O)c3ccccc3)c2O[C@H]1CN(C)Cc1ccc(Cl)c(Cl)c1	none (no result: FN deposition inh)
CSc1cccc(N2CC(C(=O)NCCN3C(=O)S/C(=C\c4cccnc4)C3=O)CC2=O)c1 (centres undefined)	PGC1a acetyl inh 75
CCCc1nc2c(=O)n(C)c(=O)nc-2n(C)n1	PGC1a acetyl inh 75, Env fusion inh 69

Source: PubChem BioAssay (Broad Institute)
